Tests used:
[1] = test system: Plasmodium falciparum; experiment: In vitro antimalarial activity against Plasmodium falciparum; format: functional, organism-based
In short: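 Chloroquine-sensitive P. falciparum FCR-3 strain cultured in vitro. EC50 was determined.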

[2] = test system: FM3A; experiment: Effective concentration against mouse mammary FM3A cells; format: ADME, cell-based
In short: (§1)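 Mouse mammary tumor FM3A cells in culture served as the mammalian cytotoxicity counterscreen. EC50 was determined; where no activity was found at 10 μM, percent growth inhibition at that concentration was given.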

[3] = test system: FM3A; experiment: Percent inhibition of growth against mouse mammary FM3A cells; format: cell-based; parameters: concentration or dose not given beside the values; in short: as §1
[4] = Selectivity as the ratio of EC50 value for FM3A cells to that of Plasmodium falciparum.; format: functional
In short: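 Selectivity was taken as the mean EC50 in FM3A cells divided by the mean EC50 against P. falciparum FCR-3.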

[5] = test system: Mus musculus; experiment: Mice survival days reported after intraperitoneal administration; format: ADME, organism-based; conditions: in vivo, ip
In short: (§2)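 P. berghei NK 65 strain in mice, five per group. Compounds in olive oil were given ip or im once daily on days 0–3, starting on the day of infection. Parasitemia was read on day 4 from Giemsa-stained tail blood smears, counting 1×10^4 erythrocytes per film, and suppression calculated against DMSO sham-treated infected controls. Survival was recorded in days. Values are means of five mice, one test.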

[6] = test system: Plasmodium berghei; experiment: Antimalarial activity against Plasmodium berghei infected mice (Mus musculus) after intramuscular administration at a dose 100 mg/kg/day; format: ADME, organism-based; parameters: route intramuscular; conditions: im; in short: as §2
[7] = test system: Mus musculus; experiment: Mice survival days reported after intramuscular administration; format: ADME, organism-based; conditions: in vivo, im; in short: as §2

| SMILES | EC50 [1] [nM] | EC50 [2] [µM] | Inhibition [3] [%] | Selectivity [4] | Survival [5] [days] | inhibition at 100 mg/kg [6] [%] | Survival [7] [days] |
| --- | --- | --- | --- | --- | --- | --- | --- |
| CC1(CI)C[C@H]2CCCCC2O1 (some centres not stated) | 120000 | > 210 | 34 | >2 | – | – | – |
| COC12CCC[C@H](CC(C)(CI)OO1)C2 (some centres not stated) | 2500 | > 80 | 6 | >32 | – | – | – |
| COC12CCC[C@@H](C1)C(I)C(C)(C)OO2 (some centres not stated) | 15000 | > 64 | 10 | >4 | – | – | – |
| CC1(CI)C[C@H]2CCCC[C@@H]2OO1 (relative stereo) | 1500 | 66 | – | 44 | – | – | – |
| CC12CCC[C@@H](C1)C(C)(CI)OO2 (some centres not stated) | 13 | > 84 | 10 | >6462 | – | – | – |
| CCOC(=O)C(I)C12CCCC(C1)C(C)(C)OO2 (configuration not stated) | 11 | 3.1 | – | 282 | 6.5 | 80 | 9.8 |
| CC1(CI)C[C@H]2CCCC(C2)OO1 (some centres not stated) | 3000 | > 96 | 47 | >32 | – | – | – |
| COC12CCC[C@@H](C1)C(C)(CI)OO2 (some centres not stated) | 1700 | > 70 | 19 | >41 | – | – | – |
| C[C@@H]1CC[C@H]2[C@@H](C)C(=O)O[C@@H]3O[C@@]4(C)CC[C@@H]1[C@]32OO4 [ARTEMISININ] | – | – | – | 1000 | – | – | – |
| CC12CCC[C@H](C1)C(C)(CI)O2 (some centres not stated) | 1000 | > 48 | 0 | >48 | – | – | – |
| COC12C[C@H](CC[C@@H]1C)C(C)(CI)OO2 (some centres not stated) | 2000 | > 54 | 8 | >27 | – | – | – |
| CC1(C)OC2(CI)CCCC1C2 (configuration not stated) | 5800 | > 84 | 10 | >14 | – | – | – |
| CC1(C)OOC2(CI)CCCC1C2 (configuration not stated) | 40 | 68 | – | 1700 | 7 | 99 | 9.6 |

— ChEMBL document CHEMBL1135976, “Antimalarial activity of yingzhaosu A analogues” (J Med Chem, 2002)
